The test system of series [1] is Cell membrane. The experiment in a line: Induction of inner membrane permeabilization in Escherichia coli ATCC 25922 assessed as SYTOX green uptake at 1 times MIC incubated for 1 hr by fluorescence based microplate reader analysis relative to control. The essentials:
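Exponential-phase cells washed twice in PBS pH 7, resuspended to OD600 0.4; equal volume SYTOX green (4 μM) added, 5 min. Peptide added (4, 8, 16 μM), 1 h at 37 °C with shaking. Fluorescence ex 488/em 523 nm; % uptake computed from untreated (F0) and positive-control peptide BTT1 (Fmax) signals. Three repeats.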

The subject of series [2] is Staphylococcus aureus. The experiment in a line: Antimicrobial activity against Staphylococcus aureus ATCC 29737 assessed as inhibition of bacterial growth incubated for 18 hrs by broth microdilution method. The format is functional, organism-based. The essentials:
(§1)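 Standard broth microdilution in MHB. Overnight culture (37 °C, 120 rpm) adjusted to OD600 0.07 and diluted 1000× to 3 × 10^5 CFU/mL. Peptides serially diluted in triplicate, 18 h at 37 °C with 120 rpm shaking. Growth read as OD600; MIC is the lowest concentration with no visible growth. Colistin served as control for Gram-negatives, vancomycin for S. aureus.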
(In general: Broth dilution looks for growth in wells or tubes with falling amounts of substance.)

Series [3] deals with Escherichia coli. The experiment in a line: Antimicrobial activity against Escherichia coli ATCC 25922 assessed as fold increase in MIC incubated for 18 hrs in presence of 10% fetal bovine serum by broth microdilution method relative to control. The format is functional. The essentials: (§2)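 E. coli broth microdilution in MHB containing 10% fetal bovine serum. Inoculum 3 × 10^5 CFU/mL, diluted from an OD600 0.07 suspension. Incubated 18 h at 37 °C with 120 rpm shaking, OD600 read, triplicates. Fold change in MIC calculated against control MIC.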

The test system of series [4] is Cell membrane. The experiment in a line: Induction of outer membrane permeabilization in Escherichia coli ATCC 25922 assessed as NPN uptake at 1 times MIC incubated for 1 hr by fluorescence based microplate reader analysis relative to control. The essentials:
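Exponential-phase cells washed twice in PBS pH 7, resuspended to OD600 0.4; equal volume 40 μM NPN added, then equal volume peptide (4, 8, 16 μM). Incubated 1 h at 37 °C with shaking. Fluorescence ex 355/em 405 nm; % uptake relative to no-compound (F0) and colistin 100 μM control (Fmax). Three repeats.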

In series [5] the test system is Escherichia coli. The experiment in a line: Antimicrobial activity against colistin/carbapenem resistant Escherichia coli clinical isolate R2 harboring mcr-1 and NDM-1 gene assessed as fold increase in MIC incubated for 18 hrs by broth microdilution method relative to control. The format is functional.
The subject of series [6] is Escherichia coli. The experiment in a line: Antimicrobial activity against Escherichia coli ATCC 25922 assessed as fold increase in MIC compound pretreated for 1 hr with trypsin and measured after 18 hrs by broth microdilution method relative to control. The format is functional. The note with it: trypsin pretreatment 1 hr; MIC measured after 18 hrs. Put shortly: (§3)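 Peptide incubated with trypsin at a 1:2000 trypsin/peptide molar ratio (e.g., 1 mM peptide with 0.5 μM trypsin), 37 °C, 1 h. Reaction stopped at 80 °C for 10 min, then serially diluted against E. coli in MHB broth microdilution. Inoculum 3 × 10^5 CFU/mL, 37 °C, 120 rpm, 18 h, read by OD600, triplicates. Fold change in MIC taken versus untreated control.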

Series [7] has as its system Escherichia coli. The experiment in a line: Antimicrobial activity against Escherichia coli ATCC 25922 assessed as fold increase in MIC incubated for 18 hrs in presence of NaCl by broth microdilution method relative to control. The format is functional. The essentials:
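MHB broth microdilution against E. coli with 150 mM NaCl added to the medium. Inoculum 3 × 10^5 CFU/mL, 37 °C, 120 rpm, 18 h, OD600 read, triplicates. MIC fold change taken relative to control.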

Series [8] can be described thus: Stability of compound assessed as trypsin (unknown origin) mediated compound degradation by measuring parent compound remaining measured after 1 hr by RP-HPLC analysis. The format is ADME, protein assay. The note with it: human, read-out: Stability. The essentials:
(§4)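 Peptide with trypsin at a 1:2000 trypsin/peptide molar ratio, 37 °C, sampled at 15, 30, 60 and 90 min. Reaction stopped with an equal volume of 50% acetonitrile/1% TFA. Analysed on C18 RP-HPLC with UV at 220 nm; intact peptide given as % of AUC.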

Series [9] concerns Escherichia coli. The experiment in a line: Antimicrobial activity against colistin/carbapenem resistant Escherichia coli clinical isolate R3 harboring NDM-7 and OXA-181 gene assessed as fold increase in MIC incubated for 18 hrs by broth microdilution method relative to control. The format is functional.
For series [10], the system named is Escherichia coli. The experiment in a line: Antimicrobial activity against colistin resistant Escherichia coli clinical isolate R1 harboring mcr-1 gene assessed as fold increase in MIC incubated for 18 hrs by broth microdilution method relative to control. The format is functional.
Series [11] has as its system Escherichia coli. The experiment in a line: Antimicrobial activity against colistin resistant Escherichia coli clinical isolate R1 harboring mcr-1 gene assessed as inhibition of bacterial growth incubated for 18 hrs by broth microdilution method. The format is functional, organism-based. Put shortly:
(§5)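 Overnight MHB culture (37 °C, 120 rpm) adjusted to OD600 0.07 (~10^8 CFU/mL), then diluted 1000× to 3 × 10^5 CFU/mL. Peptides serially diluted with the bacterial suspension in triplicate, shaken at 37 °C, 120 rpm for 18 h, then OD600 read. MIC is the lowest concentration with no visible growth. Colistin as positive control.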

Series [12] has as its system Escherichia coli. The experiment in a line: Bactericidal activity against Escherichia coli ATCC 25922 assessed as cell killing at 1 times MIC measured after 6 hrs relative to control. The format is functional. Put shortly: (§6)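 Time-kill against E. coli ATCC 25922 at 1× and 2× MIC, counted as CFU/mL over time. Limit of detection 50 CFU/mL; experiments repeated two times.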

The test system of series [13] is Escherichia coli. The experiment in a line: Antimicrobial activity against colistin/carbapenem resistant Escherichia coli clinical isolate R2 harboring mcr-1 and NDM-1 gene assessed as inhibition of bacterial growth incubated for 18 hrs by broth microdilution method. The format is functional, organism-based. The essentials: as §5
Series [14] has as its system Escherichia coli. The experiment in a line: Induction of membrane morphological changes in Escherichia coli ATCC 25922 at 16 uM measured after 1 hr by TEM analysis. The format is functional, organism-based.
Series [15] deals with Pseudomonas aeruginosa. The experiment in a line: Antimicrobial activity against Pseudomonas aeruginosa ATCC 9027 assessed as inhibition of bacterial growth incubated for 18 hrs by broth microdilution method. The format is functional. Put shortly: as §1
In series [16] the test system is Erythrocyte. The experiment in a line: Hemolytic activity in human RBC upto 128 uM incubated for 1 hr by absorbance based analysis. The format is toxicity, cell-based. The essentials:
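Washed human RBCs from healthy volunteers at 4% in PBS. Peptide at 4–128 μM, 37 °C for 1 h. Supernatant after 1000g, 10 min spin read at OD540. 1% Triton X-100 gave full lysis; % hemolysis derived and HC50 estimated.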

The test system of series [17] is Escherichia coli. The experiment in a line: Antimicrobial activity against Escherichia coli ATCC 25922 assessed as inhibition of bacterial growth incubated for 18 hrs by broth microdilution method. The format is functional. The essentials:
as §1

The subject of series [18] is Escherichia coli. The experiment in a line: Antimicrobial activity against Escherichia coli ATCC 25922 assessed as inhibition of bacterial growth incubated for 18 hrs in presence of 10% fetal bovine serum by broth microdilution method. The format is functional, organism-based. Put shortly:
as §2

Series [19] has as its system Escherichia coli. The experiment in a line: Antimicrobial activity against Escherichia coli ATCC 25922 assessed as inhibition of bacterial growth compound pretreated for 1 hr with trypsin and measured after 18 hrs by broth microdilution method. The format is functional, organism-based. Put shortly:
as §3

The target in series [20] is Trypsin (Homo sapiens, UniProt P07477+P07478+P35030). The experiment in a line: Stability of compound assessed as trypsin (unknown origin) mediated compound degradation by measuring parent compound remaining measured after 1.5 hrs by RP-HPLC analysis. The format is ADME, protein assay. Conditions: trypsin, read-out: Stability. Put shortly:
as §4

The test system of series [21] is Escherichia coli. The experiment in a line: Bactericidal activity against Escherichia coli ATCC 25922 assessed as cell killing at 2 times MIC measured after 3 hrs relative to control. The format is functional. The essentials: as §6
For series [22], the system named is Escherichia coli. The experiment in a line: Induction of membrane morphological changes in Escherichia coli ATCC 25922 at 16 uM measured after 3 to 6 hrs by TEM analysis. The format is functional, organism-based. Conditions: time 3-6 hrs.

Data on two molecules can be found in ChEMBL document CHEMBL5331120, “Stapled β-Hairpin Antimicrobial Peptides with Improved Stability and Activity against Drug-Resistant Gram-Negative Bacteria” (J Med Chem, 2023).

In brackets after ≈: the same amount, converted by molar mass. Activity calls are given as the source filed them. The calls are words filed in the database; no cut-off is given here.

Regarding H-LKLKLKPGKLKLKL-OH, the values for the Activity in series [1] and in series [4] were 80% and 40%, respectively. Further, the result in [2] was inactive. The “fold change (FC)” value in series [3] is reported as 8; in series [5] it was “>=8”; in series [6], 8; in [7], 32; in series [9], “>=8”; in series [10], “>=8”. Also, the remaining at 1 h in [8] is less than 10%.
In the case of `CC(C)C[C@@H]1NC(=O)[C@H](CCCCN)NC(=O)CNC(=O)C2CCCN2C(=O)[C@H](CCCCN)NC(=O)[C@H](CC(C)C)NC(=O)[C@H](CCCCN)NC(=O)[C@H](CC(C)C)NC(=O)[C@H](CCCCN)NC(=O)[C@@H](N)CC/C=C/CC[C@@H](C(=O)O)NC(=O)[C@H](CCCCN)NC(=O)[C@H](CC(C)C)NC(=O)[C@H](CCCCN)NC1=O` (single isomer, unassigned), the result in series [11], in series [13], in [18], in series [19] and in series [22] was Active. In addition, the Activity is 100% in series [12]; 80% in series [1]; 70% in [4]; “Non-Toxic” in series [16]; 100% in series [21]. Also, the result in [2] and in series [14] was inactive. Besides, the MIC in series [15] and in series [17] was 8 µM (≈ 12.7 µg/mL) throughout. Besides, the remaining at 1.5 h in series [20] was greater than 40%.
